Columns and labels:
A2780 [1] = test: Growth inhibition against A2780 cisplatin resistant wild-type ovarian cell lines; type: functional, cell-based; details: Homo sapiens
Method in brief: (§1)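 Cells in exponential growth (5 × 10⁴ cells/mL) were exposed to compound freshly dissolved in DMSO for 24 h at 37 °C. Drug medium was then replaced with fresh medium, followed by 3 days of growth. Viability was read by sulforhodamine B staining. IC50 is the concentration giving a 50% reduction in SRB colour formation.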

A2780 [2] = test: Growth inhibition against A2780 wild-type ovarian cell lines; type: functional, cell-based; details: Homo sapiens; method in brief: as §1
CH1 [3] = test: Growth inhibition against CH-1 wild-type ovarian cell lines; type: functional, cell-based; details: Homo sapiens; method in brief: as §1
SK-OV-3 [4] = test: Growth inhibition against SKOV3 wild-type ovarian cell lines; type: functional, cell-based; details: Homo sapiens; method in brief: as §1
Homo sapiens = species: Homo sapiens; test: Resistance factor (IC50 in the resistant cell line/IC50 in the parent cell line); type: functional
CH1 [5] = test: Growth inhibition against CH-1 cisplatin resistant wild-type ovarian cell lines; type: functional, cell-based, Homo sapiens; method in brief: as §1
CH1 [6] = test: Compound was evaluated for growth inhibition against CH1cisR wild-type ovarian cell lines; type: functional, cell-based; details: Homo sapiens
Method in brief: (§2)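 Cells kept as in earlier work; exponentially growing cultures (5 × 10⁴ cells/mL) given compound freshly dissolved in DMSO, 24 h at 37 °C. Drug medium then replaced with fresh medium, followed by 3 day growth. Viability by sulforhodamine B staining; IC50 taken as concentration giving 50% reduction in SRB colour formation.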

SK-OV-3 [7] = test: Compound was evaluated for growth inhibition against SKOV3 wild-type ovarian cell lines; type: functional, cell-based; details: Homo sapiens; method in brief: as §2

Row | IC50 (SK-OV-3 [7]) [nM] | Compound | IC50 (A2780 [1]) [nM] | IC50 (A2780 [2]) [nM] | IC50 (CH1 [3]) [nM] | IC50 (SK-OV-3 [4]) [nM] | RF (Homo sapiens) | IC50 (CH1 [5]; Homo sapiens, CH1) [nM] | RF (Homo sapiens; Homo sapiens) | IC50 (CH1 [6]) [nM] | IC50 (CH1 [5]; ch1) [nM]
1 |  | O=C1c2ccccc2C(=O)c2c(NCCCN(CCCl)CCCl)ccc(NCCCN(CCCl)CCCl)c21 | 52 | 31 | 30 | 190 | 3.7 | 110 |  |  | 
2 |  | CN(CCO)CCNc1cccc2c1C(=O)c1ccccc1C2=O | 4200 | 3400 | 2900 | 13000 | 1 | 2800 | 1.2 |  | 
3 |  | CN(CCCl)CCNc1ccc(NCCN(C)CCCl)c2c1C(=O)c1c(O)ccc(O)c1C2=O | 24 | 9 | 7 | 100 | 1.9 | 14 | 2.7 |  | 
4 |  | O=C1c2c(O)ccc(O)c2C(=O)c2c(NCCN(CCCl)CCCl)ccc(NCCN(CCCl)CCCl)c21 | 170 | 120 | 54 | 1450 | 2 | 110 | 1.4 |  | 
5 | 18000 | O=C1c2ccccc2C(=O)c2c(NCCN(CCO)CCO)ccc(NCCN(CCO)CCO)c21 | 3500 | 3300 | 3900 |  | 0.8 |  | 1.1 | 3300 | 
6 |  | O=C1c2ccccc2C(=O)c2c(NCCCN(CCCl)CCCl)cccc21 | 640 | 410 | 185 | 1900 | 2.9 | 550 | 1.6 |  | 
7 |  | CN(CCCl)CCNc1cccc2c1C(=O)c1ccccc1C2=O | 8000 | 4600 | 2500 | 13500 | 1.2 | 3100 | 1.7 |  | 
8 |  | CN(CCO)CCCNc1cccc2c1C(=O)c1ccccc1C2=O | 3300 | 3100 | 2600 | 11500 | 1 | 2600 | 1.1 |  | 
9 |  | CN(CCO)CCNc1ccc(NCCN(C)CCO)c2c1C(=O)c1ccccc1C2=O | 580 | 720 | 680 | 3300 | 1.2 | 800 | 0.8 |  | 
10 |  | O=C1c2c(O)ccc(O)c2C(=O)c2c(NCCCN(CCO)CCO)ccc(NCCCN(CCO)CCO)c21 | 740 | 680 | 580 | 2450 | 1.3 | 780 | 1.1 |  | 
11 |  | CN(CCCl)CCNc1ccc(NCCN(C)CCCl)c2c1C(=O)c1ccccc1C2=O | 355 | 135 | 110 | 770 | 1.3 | 145 | 2.6 |  | 
12 |  | CN(C)CCNc1ccc(NCCN(CCO)CCO)c2c1C(=O)c1c(O)ccc(O)c1C2=O | 13 | 13 | 30 | 260 | 1.6 | 46 | 1 |  | 
13 |  | CN(CCO)CCNc1ccc(NCCN(C)CCO)c2c1C(=O)c1c(O)ccc(O)c1C2=O | 4 | 4 | 8 | 11000 | 2.6 | 22 |  |  | 
14 | 6700 | O=C1c2ccccc2C(=O)c2c(NCCCN(CCO)CCO)ccc(NCCCN(CCO)CCO)c21 | 3400 | 3500 | 2200 |  | 1.1 |  | 1 | 2400 | 
15 |  | CN(CCCl)CCCNc1cccc2c1C(=O)c1ccccc1C2=O | 2700 | 2700 | 1440 | 10800 | 0.9 | 1300 | 1 |  | 
16 |  | O=C1c2ccccc2C(=O)c2c(NCCN(CCCl)CCCl)ccc(NCCN(CCCl)CCCl)c21 | 96 | 51 | 78 | 860 | 1.2 | 92 | 1.9 |  | 
17 |  | CN(C)CCNc1ccc(NCCN(CCCl)CCCl)c2c1C(=O)c1c(O)ccc(O)c1C2=O | 19 | 16 | 18 | 155 | 1 | 19 | 1.2 |  | 
18 |  | CN(C)CCNc1ccc(NCCN(C)CCO)c2c1C(=O)c1c(O)ccc(O)c1C2=O | 5 | 5 | 24 | 300 | 1.9 | 45 | 1 |  | 
19 |  | O=C1c2c(O)ccc(O)c2C(=O)c2c(NCCN(CCO)CCO)ccc(NCCN(CCO)CCO)c21 | 115 | 82 | 300 | 1500 | 1.2 | 370 | 1.4 |  | 
20 |  | O=C1c2c(O)ccc(O)c2C(=O)c2c(NCCCN(CCCl)CCCl)ccc(NCCCN(CCCl)CCCl)c21 | 38 | 28 | 25 | 185 |  | 35 | 1.4 |  | 
21 |  | O=C(O)CCCc1ccc(N(CCCl)CCCl)cc1 [CHLORAMBUCIL] | 52500 |  | 3300 | 35000 | 2.4 | 7900 |  |  | 
22 |  | CISPLATIN |  |  |  |  |  |  |  |  | 650

Reference: ChEMBL document CHEMBL1149130, “Synthesis and biological evaluation of novel chloroethylaminoanthraquinones with potent cytotoxic activity against cisplatin-resistant tumor cells” (J Med Chem, 2004)
